Assay results of several laboratories.
Lines come from different studies, so protocols differ.
Target: Serine/threonine-protein kinase PLK3 (PLK3, Homo sapiens, UniProt Q9H4B4)

SMILES | read-out | method | concentration | remaining binding [%]
COc1cnc(Nc2cccc(S(N)(=O)=O)c2)nc1N1CCN(c2ccccc2)C(=O)C1 | binding | competition with immobilised ligand | 1 µM | 63
N#Cc1ccccc1CSc1nnc2c(n1)[nH]c1ccccc12 | binding | competition with immobilised ligand | 10 µM | 100
F[C@@H]1CCN(c2nccc(-c3cnn4ncccc34)n2)C1 | binding |  | 1 µM | 87
C[C@H](c1ccnc(Nc2nc3ccc(-c4cc(N(C)C)ncn4)cc3[nH]2)c1)N1CCN(C(=O)CC(F)(F)F)CC1 | cell-free assay | competition with immobilised ligand | 0.1 µM | 100
COc1ccnn2ncc(-c3ccnc(N(C)C)n3)c12 | binding |  | 1 µM | 75
O=C(Nc1cccnn1)N1CC(C/C=C/c2cncc(Oc3ccc(C(F)(F)F)cn3)n2)C1 | cell-free assay | competition with immobilised ligand | 1 µM | 80
c1cncc(-c2cccc(Nc3nccc(NC4CCCCC4)n3)c2)c1 | binding | competition with immobilised ligand | 10 µM | 78
O=C(O)c1cc(-c2ccc(C3CCNCC3)cc2)c2ccc(-c3ccc(C(F)(F)F)cc3)cc2c1 | cell-free assay | competition with immobilised ligand | 1 µM | 100
Nc1ncc2c(n1)-c1c([nH]c3ccc(C#CC4CC4)cc13)CCCC2 | binding | competition with immobilised ligand | 1 µM | 99
CN([C@@H]1CCc2c(CC(=O)O)c3ccccc3n2C1)S(=O)(=O)c1ccc(F)cc1 | cell-free assay | competition with immobilised ligand | 1 µM | 85
C[C@@H]1CN(c2ccc3ncc(-c4ccc5[nH]nc(C6CC6)c5c4)n3n2)C[C@H](C)O1 | binding | competition with immobilised ligand | 50 nM | 78
O=C(c1ccc(Nc2nccc(-c3cc4ccccc4s3)n2)cc1)N1CCC(N2CCCC2)CC1 | binding | competition with immobilised ligand | 1 µM | 81
CC(=O)N1CCC(c2ccc(C(=O)NC3=NCCN3)cc2C(F)(F)F)CC1 | cell-free assay | competition with immobilised ligand | 1 µM | 78
CN(C)c1nccc(-c2cnc3ncccn23)n1 | binding |  | 1 µM | 66
O=C(c1ccc(Nc2ncc(Cl)c(-c3ccc(Cl)s3)n2)cc1)N1CCC(N2CCCC2)CC1 | binding | competition with immobilised ligand | 1 µM | 31
NS(=O)(=O)c1cc(NC(=O)Cc2ccccc2)ccc1Oc1cccc(Cl)c1 | cell-free assay | competition with immobilised ligand | 1 µM | 87
O=C(NCC1CCOCC1)c1n[nH]cc1NC(=O)c1c(F)cccc1F | binding | competition with immobilised ligand | 1 µM | 89
CC(C)(C)c1ccc(-c2nc(CBr)nn2-c2cccc(O)c2)cc1 | cell-free assay | competition with immobilised ligand | 10 µM | 98
CN(C)c1ncc(F)c(-c2cnn3ncccc23)n1 | binding |  | 1 µM | 79
O=C(NCCCN1CCOCC1)c1ccc(Nc2nccc(-c3cc4ccccc4s3)n2)cc1 | binding | competition with immobilised ligand | 1 µM | 42
N[C@H]1CCN(c2nccc(-c3cnn4ncccc34)n2)C1 | binding |  | 1 µM | 83
COc1ccc2cc(OCC3(C(=O)O)CN(C(=O)c4ccc(F)cc4)C3)ccc2c1 | cell-free assay | competition with immobilised ligand | 1 µM | 95
C[C@@H]1CCN(c2nccc(-c3cnn4ncccc34)n2)C1 | binding |  | 1 µM | 88
CNC(=O)[C@@H]1CC[C@@H](n2c(-c3ccc4cnccc4c3)nc3ccc(C(=O)NCc4cccc(C(N)=O)c4)cc32)C1 | binding | competition with immobilised ligand | 1 µM | 100
